Active and inactive are the calls of the source. The rule behind the calls is not given here.
Legend:
[1] = Nephrotoxicity in C57BL/6 mouse assessed as tissue damage up to 2000 mg/kg, ig after 14 days by microscopic analysis; type: toxicity, organism-based; settings: in vivo, po, 336 h
Method in brief: (§1)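 Mice given a single intragastric dose of test compound at various dosages, then observed for 14 days for death and abnormal behaviour. On day 14, animals were sacrificed and heart, liver, lungs and kidneys examined.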

Mus musculus [2] = assay: Neuroprotection in C57BL/6J mouse model of amyloid beta (25 to 35 residues) induced Alzheimer's disease assessed as reduction in ratio of apoptotic neuron in CA1 hippocampus region at 30 mg/kg/day, ig administered for 26 consecutive days by hematoxylin and eosin staining-based light microscopic analysis (reference value: 40.6 +/- 12.5%); type: ADME, organism-based; set-up: scale not given: the % may be the effect or the level left; settings: in vivo, po
Method in brief: (§2)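 Hippocampal CA1, CA3 and DG neurons were stained with H&E after the Aβ25-35 ICV model and 26-day intragastric dosing. Denatured cell index = denatured cells/total cells, n = 5. Values are mean ± SD, two-way ANOVA versus model.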

[3] = Metal chelating activity of the compound assessed as formation of ferrous-compound complex at 50 uM after 30 mins by UV-vis spectrophotometric analysis
Method in brief: (§3)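 UV-vis absorption spectra of compound (50 µM) were recorded in HEPES buffer alone and with 50 µM CuSO4, ZnCl2, FeSO4 or FeCl3, and spectral changes were assessed.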

Mus musculus [4] = assay: Cognition enhancement activity in amyloid beta (25 to 35 residues) induced C57BL/6J mouse model of Alzheimer's disease assessed as decrease in escape latancy at 30 mg/kg/day, ig administered for 26 consecutive days by Morris water maze test; type: functional, organism-based
Method in brief: (§4)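 Mice were randomized into 7 groups. All except sham got an ICV injection of Aβ25-35 (3 nmol); sham got the same volume of saline ICV. Dosing was intragastric daily for 26 days, with 0.5% CMC-Na as vehicle for sham and model. Body weight, diarrhea and emesis-like behavior were monitored.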

Mus musculus [5] = assay: Cognition enhancement activity in amyloid beta (25 to 35 residues) induced C57BL/6J mouse model of Alzheimer's disease assessed as swimming path length in virtual platform at 30 mg/kg/day, ig administered for 26 consecutive days by Morris water maze test (10.2 +/- 3.2 cm); type: functional; method in brief: as §4
[6] = Drug metabolism in Sprague-Dawley rat liver microsomes assessed as metabolic rate up to 180 mins in presence of NADPH by UV-based LC-MS/MS analysis; type: ADME, Microsome; settings: 3 h
Mus musculus [7] = assay: Cognition enhancement activity in amyloid beta (25 to 35 residues) induced C57BL/6J mouse model of Alzheimer's disease assessed as increase in number of virtual platform crossing at 30 mg/kg/day, ig administered for 26 consecutive days by Morris water maze test; type: functional, organism-based; method in brief: as §4
[8] = Metal chelating activity assessed as inhibition of Cu2+-induced amyloid beta (1 to 42 residues) aggregation at 25 uM after 24 hrs by thioflavin-T fluorescence assay (reference value: 156%); set-up: scale not given: the % may be the effect or the level left
Method in brief: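 Aβ1-42 was incubated with Cu(II) (CuSO4) with or without compound, and thioflavin T fluorescence was read. The Aβ-alone signal was set as 100%. Mean ± SD of three independent experiments.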

[9] = Toxicity in amyloid beta (25 to 35 residues) induced C57BL/6J mouse model of Alzheimer's disease assessed as diarrhea at 30 mg/kg/day, ig administered for 26 consecutive days; type: organism-based; settings: in vivo, po; method in brief: as §4
[10] = Metal chelating activity assessed as inhibition of Cu(II)/ascorbate-induced ROS production by measuring […] level at 10 uM by fluorescence assay
Method in brief: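 A Cu-ascorbate redox system in PBS (pH 7.4) at 37 °C, with Cu(II) 5 µM, ascorbate 150 µM and coumarin-3-carboxylic acid 50 µM as the hydroxyl radical trap. Compound was pre-incubated 10 min before ascorbate was added. Fluorescence of 7-hydroxy-CCA (ex 395, em 450 nm) was read every 30 s for 15 min.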

[11] = Cardiotoxicity in C57BL/6 mouse assessed as tissue damage up to 2000 mg/kg, ig after 14 days by microscopic analysis; type: toxicity, organism-based; settings: in vivo, po, 336 h; method in brief: as §1
[12] = Acute Toxicity in C57BL/6 mouse up to 2000 mg/kg, ig measured every 14 days; type: organism-based; settings: in vivo, po, 336 h; method in brief: as §1
[13] = Acute Toxicity in C57BL/6 mouse lung assessed as abnormal changes up to 2000 mg/kg, ig after 14 days by microscopic analysis; type: organism-based; settings: in vivo, po, 336 h; method in brief: as §1
in vitro [14] = settings: Sprague-Dawley, rat, liver microsomes
[15] = Metal chelating activity of the compound assessed as formation of cupric-compound complex at 50 uM after 30 mins by UV-vis spectrophotometric analysis; method in brief: as §3
Mus musculus [16] = assay: Cognition enhancement activity in amyloid beta (25 to 35 residues) induced C57BL/6J mouse model of Alzheimer's disease assessed as swimming speed at 4 mg/kg/day, ig administered for 26 consecutive days by Morris water maze test (reference value: 15.6 +/- 2.4 cm/sec); type: functional; method in brief: as §4
in vitro [17] = settings: PAMPA
Mus musculus [18] = assay: Neuroprotection in amyloid beta (25 to 35 residues) induced C57BL/6J mouse model of Alzheimer's disease assessed as reduction in ratio of apoptotic neuron in DG hippocampus region at 30 mg/kg/day, ig administered for 26 consecutive days by hematoxylin and eosin staining-based light microscopic analysis (reference value: 55.8 +/- 7.2%); type: ADME, organism-based; set-up: scale not given: the % may be the effect or the level left; settings: in vivo, po; method in brief: as §2
[19] = Metal chelating activity assessed as inhibition of Cu(II)-induced amyloid beta (1 to 42 residues) aggregation at 25 uM after 24 hrs by thioflavin-T fluorescence assay (reference value: 156%); set-up: scale not given: the % may be the effect or the level left
Method in brief: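 Aβ1-42 was incubated with CuSO4 with or without compound, and thioflavin T fluorescence was read. Fluorescence is given as percent of Aβ alone, as mean ± SD of three independent experiments.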

SH-SY5Y = assay: Cytotoxicity against human SH-SY5Y cells assessed as effect on cell viability at 10 uM after 24 hrs by MTT assay; type: cell-based
Method in brief: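 SH-SY5Y viability was measured by MTT after exposure to compounds at 10 µM. Results are percent of vehicle control from three independent experiments.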

[20] = Antioxidant activity assessed as trolox equivalent of AAPH-induced radical scavenging activity at 10 to 20 uM preincubated for 10 mins followed by AAPH addition measured every minute for 120 mins by ORAC fluorescein assay; type: functional
Method in brief: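 ORAC values are expressed as trolox equivalents, mean ± SD of three independent experiments.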

[21] = Metal chelating activity assessed as inhibition of Cu(II)-induced amyloid beta (1 to 42 residues) aggregation at 25 uM after 24 hrs by TEM assay
Method in brief: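 Samples were prepared as for the ThT assay. 10 µL aliquots were applied to carbon-coated copper grids for 2 min, then stained with 3% phosphotungstic acid for 2 min and imaged by transmission electron microscopy.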

[22] = Acute Toxicity in C57BL/6 mouse lung assessed as tissue damage up to 2000 mg/kg, ig after 14 days by microscopic analysis; type: organism-based; settings: in vivo, po, 336 h; method in brief: as §1
[23] = Hepatotoxicity in C57BL/6 mouse assessed as abnormal changes up to 2000 mg/kg, ig after 14 days by microscopic analysis; type: toxicity, organism-based; settings: in vivo, po, 336 h; method in brief: as §1
[24] = Acute Toxicity in C57BL/6 mouse assessed as abnormal behavior up to 2000 mg/kg, ig measured over 14 days; type: organism-based; settings: in vivo, po, 336 h; method in brief: as §1

Question: Which results are given for COc1ccc(C(=O)Nc2ccc(O)c3ncccc23)cc1OC1CCCC1.Cl?
Answer: Activity [1]: Non-Toxic; Activity (Mus musculus [2]): 13.8%; Activity [3]: Active; Activity (Mus musculus [4]): Active; Activity (Mus musculus [5]): 18 cm; K [6]: 0.0134 min⁻¹; Activity (Mus musculus [7]): Active; Activity [8]: 51%; Activity [9]: Non-Toxic; Activity [10]: Active; Activity [11]: Non-Toxic; Activity [12]: Non-Toxic; Activity [13]: Non-Toxic; half-life (in vitro [14]): 51.7 min; Activity [15]: Active; Activity (Mus musculus [16]): 15.3 cm/s; Papp at 10 h, 100 ug/ml (in vitro [17]): 5.9 ×10⁻⁶ cm/s; Activity (Mus musculus [18]): 26.8%; Activity [19]: 46%; Activity (SH-SY5Y): Non-Toxic; Activity [20]: 0.63 equiv; Activity [21]: Active; Activity [22]: Non-Toxic; Activity [23]: Non-Toxic; Activity [24]: Non-Toxic

Reference: ChEMBL document CHEMBL4422614 (Eur J Med Chem, 2019)
